ChEMBL document CHEMBL1145100, “Structure-activity relationship of imidazo[1,2-a]pyridines as ligands for detecting beta-amyloid plaques in the brain” (J Med Chem, 2003)

Columns and labels:
Mus musculus [1] = assay: Biodistribution of radioactivity in normal mice (ICR) kidney after 30 minutes of intravenous injection of [125I]-16(IMPY); type: ADME, organism-based; conditions: in vivo, 0.5 h
Procedure, shortened: (§1)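 Male ICR mice, 2-3 months old, 20-30 g, under ether anesthesia, given 0.15 mL of 0.1% bovine serum albumin solution containing the [125I] tracer into the tail vein. Killed by cardiac excision at set times after injection. Organs removed and weighed, then gamma-counted. % dose per organ computed against diluted aliquots of the injected material.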

Mus musculus [2] = assay: Biodistribution of radioactivity in normal mice (ICR) brain after 30 minutes of intravenous injection of [125I]-16(IMPY); type: ADME, organism-based; conditions: in vivo, 0.5 h; procedure, shortened: as §1
Mus musculus [3] = assay: Biodistribution of radioactivity in normal mice blood after 1 hour of intravenous injection of [125I]-16(IMPY); type: ADME, organism-based; conditions: in vivo; procedure, shortened: as §1
Mus musculus [4] = assay: Biodistribution of radioactivity in normal mice (ICR) skin after 2 minutes of intravenous injection of [125I]-16(IMPY); type: ADME, organism-based, Zone of skin; conditions: in vivo; procedure, shortened: as §1
Mus musculus [5] = assay: Biodistribution of radioactivity in normal mice (ICR) skin after 2 hours of intravenous injection of [125I]-16(IMPY); type: ADME, organism-based, Zone of skin; conditions: in vivo; procedure, shortened: as §1
Mus musculus [6] = assay: Biodistribution of radioactivity in normal mice (ICR) brain after 24 hours of intravenous injection of [125I]-16(IMPY); type: ADME, organism-based; conditions: in vivo; procedure, shortened: as §1
Mus musculus [7] = assay: Biodistribution of radioactivity in normal mice blood after 30 minutes of intravenous injection of [125I]-16(IMPY); type: ADME, organism-based; conditions: in vivo, 0.5 h
Procedure, shortened: (§2)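 Male ICR mice (2-3 months old, 20-30 g) under ether anesthesia; 0.15 mL of 0.1% bovine serum albumin solution containing the iodine-125 tracer injected into the tail vein. Mice killed by cardiac excision at set times. Organs removed, weighed and gamma-counted. Percent dose per organ derived against diluted aliquots of the injectate.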

Mus musculus [8] = assay: Biodistribution of radioactivity in normal mice (ICR) lung after 2 minutes of intravenous injection of [125I]-16(IMPY); type: ADME, organism-based; conditions: in vivo; procedure, shortened: as §1
Mus musculus [9] = assay: Biodistribution of radioactivity in normal mice (ICR) muscle after 6 hours of intravenous injection of [125I]-16(IMPY); type: ADME, organism-based, Muscle tissue; conditions: in vivo; procedure, shortened: as §1
Mus musculus [10] = assay: Biodistribution of radioactivity in normal mice (ICR) brain after 6 hours of intravenous injection of [125I]-16(IMPY); type: ADME, organism-based; conditions: in vivo; procedure, shortened: as §1
Mus musculus [11] = assay: Biodistribution of radioactivity in normal mice (ICR) brain after 2 hours of intravenous injection of [125I]-16(IMPY); type: ADME, organism-based; conditions: in vivo; procedure, shortened: as §1
Mus musculus [12] = assay: Biodistribution of radioactivity in normal mice (ICR) heart after 2 hours of intravenous injection of [125I]-16(IMPY); type: ADME, organism-based; conditions: in vivo; procedure, shortened: as §1
Mus musculus [13] = assay: Biodistribution of radioactivity in normal mice (ICR) spleen after 6 hours of intravenous injection of [125I]-16(IMPY); type: ADME, organism-based; conditions: in vivo; procedure, shortened: as §1
Mus musculus [14] = assay: Biodistribution of radioactivity in normal mice (ICR) muscle after 2 hours of intravenous injection of [125I]-16(IMPY); type: ADME, organism-based, Muscle tissue; conditions: in vivo; procedure, shortened: as §1
Mus musculus [15] = assay: Biodistribution of radioactivity in normal mice (ICR) lung after 6 hours of intravenous injection of [125I]-16(IMPY); type: ADME, organism-based; conditions: in vivo; procedure, shortened: as §1
Mus musculus [16] = assay: Biodistribution of radioactivity in normal mice (ICR) kidney after 6 hours of intravenous injection of [125I]-16(IMPY); type: ADME, organism-based; conditions: in vivo; procedure, shortened: as §1
Mus musculus [17] = assay: Biodistribution of radioactivity in normal mice (ICR) kidney after 1 hour of intravenous injection of [125I]-16(IMPY); type: ADME, organism-based; conditions: in vivo; procedure, shortened: as §1
Mus musculus [18] = assay: Biodistribution of radioactivity in normal mice (ICR) lung after 2 hours of intravenous injection of [125I]-16(IMPY); type: ADME, organism-based; conditions: in vivo; procedure, shortened: as §1
Mus musculus [19] = assay: Biodistribution of radioactivity in normal mice (ICR) skin after 1 hour of intravenous injection of [125I]-16(IMPY); type: ADME, organism-based, Zone of skin; conditions: in vivo; procedure, shortened: as §1
Mus musculus [20] = assay: Biodistribution of radioactivity in normal mice blood after 6 hours of intravenous injection of [125I]-16(IMPY); type: ADME, organism-based; conditions: in vivo; procedure, shortened: as §2
Mus musculus [21] = assay: Biodistribution of radioactivity in normal mice (ICR) skin after 30 minutes of intravenous injection of [125I]-16(IMPY); type: ADME, organism-based, Zone of skin; conditions: in vivo, 0.5 h; procedure, shortened: as §1
Mus musculus [22] = assay: Biodistribution of radioactivity in normal mice (ICR) heart after 1 hour of intravenous injection of [125I]-16(IMPY); type: ADME, organism-based; conditions: in vivo; procedure, shortened: as §1
Mus musculus [23] = assay: Biodistribution of radioactivity in normal mice (ICR) liver after 24 hours of intravenous injection of [125I]-16(IMPY); type: ADME, organism-based; conditions: in vivo; procedure, shortened: as §1
Mus musculus [24] = assay: Biodistribution of radioactivity in normal mice (ICR) liver after 2 hours of intravenous injection of [125I]-16(IMPY); type: ADME, organism-based; conditions: in vivo; procedure, shortened: as §1
Mus musculus [25] = assay: Biodistribution of radioactivity in normal mice (ICR) skin after 24 hours of intravenous injection of [125I]-16(IMPY); type: ADME, organism-based, Zone of skin; conditions: in vivo; procedure, shortened: as §1
Mus musculus [26] = assay: Biodistribution of radioactivity in normal mice (ICR) lung after 30 minutes of intravenous injection of [125I]-16(IMPY); type: ADME, organism-based; conditions: in vivo, 0.5 h; procedure, shortened: as §1
Mus musculus [27] = assay: Biodistribution of radioactivity in normal mice (ICR) muscle after 2 minutes of intravenous injection of [125I]-16(IMPY); type: ADME, organism-based, Muscle tissue; conditions: in vivo; procedure, shortened: as §1

Dose/organ (Mus musculus [1]): 1.51%
Dose/organ (Mus musculus [2]): 0.26%
Dose/organ (Mus musculus [3]): 2.5%
Dose/organ (Mus musculus [4]): 5.72%
Dose/organ (Mus musculus [5]): 3.14%
Dose/organ (Mus musculus [6]): 0.02%
Dose/organ (Mus musculus [7]): 2.44%
Dose/organ (Mus musculus [8]): 1.56%
Dose/organ (Mus musculus [9]): 1.46%
Dose/organ (Mus musculus [10]): 0.06%
Dose/organ (Mus musculus [11]): 0.14%
Dose/organ (Mus musculus [12]): 0.08%
Dose/organ (Mus musculus [13]): 0.04%
Dose/organ (Mus musculus [14]): 2.96%
Dose/organ (Mus musculus [15]): 0.12%
Dose/organ (Mus musculus [16]): 0.25%
Dose/organ (Mus musculus [17]): 1.17%
Dose/organ (Mus musculus [18]): 0.2%
Dose/organ (Mus musculus [19]): 4.28%
Dose/organ (Mus musculus [20]): 1.4%
Dose/organ (Mus musculus [21]): 4.69%
Dose/organ (Mus musculus [22]): 0.12%
Dose/organ (Mus musculus [23]): 0.61%
Dose/organ (Mus musculus [24]): 2.9%
Dose/organ (Mus musculus [25]): 0.22%
Dose/organ (Mus musculus [26]): 0.31%
Dose/organ (Mus musculus [27]): 13.8%
Compound: CN(C)c1ccc(-c2cn3cc(I)ccc3n2)cc1
